# Sampled rows, rich in hits. Any-hit rate of the full collection: about 3.1%.
# T cruzi inh: inhibitors of intracellular T. cruzi growth, primary screen, luminescence, NIH3T3 host cells. AID 1885, 2009. T. cruzi beta-gal in NIH3T3, 90 h. actives 1.4% (n = 300,000). inhibition, % (test concentration not listed);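 active = mean inhibition across valid replicates above about 55%, limit read from the data; inconclusive = mean below that limit but half or more replicates reach it; inactive = mean below it, under half of replicates reach it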;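 also: signal also drops with host cell toxicity which is not excluded here; 0% = plate median of DMSO wells and 100% = zero luminescence signal; higher percent means less beta-gal luminescence so fewer parasites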
#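 System: mouse NIH/3T3 fibroblasts infected with β-gal-expressing T. cruzi Tulahuen C4 / Input: NIH/3T3 cells, 5,000 per well / Buffer or medium: Low-serum DMEM with 2% FBS / Probe or stimulus: 5000 reporter trypomastigotes per well / Schedule: ≥90 h infection period, 3 h prior cell attachment / Measured by: GalScreen luminescence, 60 min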
# CSC inhib: cancer stem cell viability inhibitors, primary screen, luminescence. cancer stem cell-like cells viability. inhibition, % at 7.5 µM. actives 1.1% (n = 300,000); in the data active = inhibition above about 75%; inconclusive = no clear call, values can overlap the other calls; tested in HMLE shEcad cells
# H9c2 TAG inh: inhibitors of triacylglycerol accumulation, primary screen, cell-based, uHTS, fluorescence, H9c2; H9c2 cells, Nile Red lipid (TAG) fluorescence; cells loaded with 200 µM oleic acid; inhibition, % at 12.5 µM; actives 0.66% (n = 230,000);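 active = pattern-corrected inhibition of lipid staining of at least 50% with the nuclear-stain viability signal not falling by more than 50%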;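 also: 0% = DMSO wells and 100% = triacsin C control wells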
# A1 inh: caspase 3/7 activation in MEF A1-2A-BIM cells, primary screen, A1 inhibitor project, cell-based, luminescence, HTS; Caspase-Glo 3/7 luminescence, 3 h; percent of clofoctol response, vehicle zero; actives 0.066% (n = 330,000); caspase activation, % (test concentration not listed);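 active = over half of replicate activation scores above 10%, or exactly half above 10 with the replicate mean above 10; inconclusive = replicate mean below 10 yet half the replicates above 10; inactive = over half of replicates below 10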
# Beta cell apopt: inhibitors of cytokine-induced beta cell apoptosis, primary screen, luminescence. INS-1E cytokine-induced death, ATP luminescence, 48 h; percent of positive-control rescue, neutral wells zero. protection from apoptosis, % (concentration not given with the values). actives 0.8% (n = 300,000). AID 435005, 2010;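 active = Every replicate reaches about 75%, or at least half do and their mean reaches it too, limit read from the data; inconclusive = At least half of replicates reach the limit but their mean does not; inactive = Under half of replicates reach the limit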;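 also: 0% = cytokine-treated negative control wells and 100% = positive control rescue; higher means more ATP so stronger rescue from cytokine killing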
# Calb FLC: C. albicans growth inhibition with fluconazole, primary screen, CaCi-2 strain, Alamar Blue fluorescence. C. albicans CaCi-2 + fluconazole, 48 h. growth inhibition, % (no concentration beside the values). AID 1979, 2009. actives 0.57% (n = 300,000);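 active = growth inhibition above about 58% in most replicates, limit read from the data, passing the limit was not always enough; inconclusive = exactly half the replicates above a set limit; inactive = most replicates below a set limit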;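 also: all wells also contain fluconazole at 8 µg/ml as a sub-toxic cotreatment; 0% = median of DMSO wells and 100% = median of geldanamycin control wells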
# * marks the source's active call; other numbers are inactive results; u = inconclusive; x = no result shown.
SMILES,T cruzi inh,CSC inhib,H9c2 TAG inh,A1 inh,Beta cell apopt,Calb FLC
CC1CC(C)CN(C(=O)c2cccc(N3C(=O)c4ccccc4C3=O)c2)C1 (stereo unspecified),x,-14.4,11.9,0.2,-8.4,x
CN(Cc1cnn(Cc2ccccc2)c1)C(=O)c1cccc(S(=O)(=O)N2CCOCC2)c1,x,x,19.4,0.5,16.5,x
Cc1cc(-c2nnc(CCC(=O)N3CCN(Cc4cccc(F)c4)CC3)o2)c(C)o1,7.8,-10.5,-3.8,-0.6,-4.5,-7.1
CC(=O)c1cccc(Nc2cc(C)nc3c(C)cc(C)cc23)c1,55.6*,1.1,x,0.4,17.5,-19.7
COc1cccc(-c2sc3ccccc3c2-c2ccc(OCCN3CCCCC3)cc2)c1,x,104.2*,40.8,0.1,27.8,x
CCN1C(=O)[C@H]2[C@@H](c3ccc(-c4ccc5c(c4)OCO5)cc3)N[C@@](Cc3ccccc3)(C(=O)OC)[C@H]2C1=O,x,x,-1.1,-0.2,-2.1,x
O=C(CNC(=O)C1CC(=O)N(c2cccc3ccccc23)C1)Nc1ccccc1Br (stereo unspecified),x,-9.0,-8.5,2.9,-1.1,x
CSc1nc(NCC(C)O)c2c3c(sc2n1)CN(C)CC3 (stereo unspecified),10.5,-7.9,x,-0.3,-6.2,-0.9
COc1ccc(C)cc1-n1c(=O)c2ccccc2c2ccccc2c1=O,-10.0,x,-0.7,x,x,10.6
O=C(NC(=S)Nc1ccc(N2CCCCC2)c(Cl)c1)c1ccc2c(c1)OCCO2,8.8,88.6*,-5.1,0.4,x,-2.4
Cc1cccc(N2CCN(S(=O)(=O)c3ccc4c(c3)CCCN4C(=O)C3CCC3)CC2)c1C,23.6,-2.6,x,-1.4,6.8,7.0
CC(=O)Nc1ccc(S(=O)(=O)NCCC(=O)Nc2cc(C)ccn2)cc1,-9.8,x,0.7,-0.4,0.7,1.6
Cc1cc(Br)ccc1NC(=O)CNC(=O)CN1C(=O)NC2(CCCCCC2)C1=O,8.7,-6.6,x,0.2,-9.3,7.9
CCOC(=O)c1c(C)[nH]c(C(=O)OCC(=O)Nc2cc(Cl)ccc2OC)c1C,15.8,-6.4,x,0.6,4.2,-7.3
Cc1ccc(S(=O)(=O)N2CCOCC2)cc1C(=O)NC1=NCCS1,x,-6.7,-5.1,1.7,-5.0,x
CC(=O)n1cc(N(C(=O)CCl)c2ccc(Cl)cc2)c2ccccc21,65.6*,29.9,67.0*,2.8,0.7,30.0
CC(C)CCN1C(N(C)C)=NC[C@@H]1C,x,-12.2,-13.5,0.5,-8.4,x
Cc1ccc2c(c1)Oc1ccc(NC(=O)CCCl)cc1C(=O)N2,-69.4,92.4*,x,-0.6,-1.6,15.2
O=[N+]([O-])c1ccc(Sc2cccc3cccnc23)c([N+](=O)[O-])c1,-3.3,16.7,x,-1.4,80.0*,-9.9
CC(=O)Cc1nsc(Nc2ccc(Cl)cc2)n1,x,-6.1,-0.8,-0.2,3.1,117.5*
O=C(O)CNC(=O)c1ccc(Oc2c(F)c(F)c(Oc3ccc(C(=O)NCC(=O)O)cc3)c(F)c2F)cc1,-6.2,-6.3,x,-0.3,-6.2,3.8
CC(=O)C1=C(C)NC(SCC(=O)c2cc(Cl)ccc2Cl)=C(C#N)C1c1ccco1 (stereo unspecified),16.9,x,x,-1.1,x,-6.6
Fc1ccccc1-c1nc(NCCCN2CCOCC2)c2ccccc2n1,7.9,2.1,x,0.0,-0.9,5.4
COc1ccc(S(=O)(=O)NCC(c2cccnc2)N2CCN(c3ccccc3)CC2)cc1C (stereo unspecified),62.8*,-6.9,x,-0.1,-3.0,-1.2
CC1CN(CC(O)COC(c2ccc(Cl)cc2)c2ccc(Cl)cc2)CC(C)O1 (stereo unspecified),29.5,26.0,x,0.1,106.1*,6.2
O=C(/C=C/c1ccccc1)NC(NC(=S)Nc1cccc(Cl)c1)C(Cl)(Cl)Cl (stereo unspecified),59.0*,71.7,-14.8,0.5,x,0.8
CSc1ccc(CN2CCCC(CNC(=O)c3ccc(F)cc3)C2)cc1 (stereo unspecified),62.9*,-3.6,-3.5,0.9,-0.2,-13.0
O=C(CN1CCC(c2nc3ccccc3s2)CC1)NCc1ccccc1,64.3*,-3.4,-3.8,-1.5,2.3,-2.5
COc1ccc(C(C[N+](=O)[O-])c2c(-c3ccccc3)cc3ccccn23)cc1OC (stereo unspecified),-8.9,9.9,-14.7,1.7,1.4,10.7
CC(=O)Nc1ccc(Nc2cc(C)nc3c(-c4ccccc4)c(C)nn23)cc1,47.9,-6.8,x,0.1,2.6,54.7
